Active and inactive are the calls of the source. No cut-off for these calls is given here.
Assays:
[1] = target: DCN1-like protein 1/NEDD8-conjugating enzyme Ubc12 (Homo sapiens, UniProt Q96GG9); test: Inhibition of GST-tagged DCN1 PONY domain (unknown origin)/human N-terminal acetylated UBC12 (1 to 12 residues) protein-protein interaction incubated for 1 hr by HTRF analysis; assay type: protein assay
MGC-803 [2] = test: Inhibition of cullin2 neddylation in UBC/DCN1 overactivated human MGC-803 cells at 0.3 to 10 uM incubated for 24 hrs by Western blot analysis; assay type: cell-based; conditions: dose 0.3-10 µM
Method in brief: (§1)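 Cells in 6-well plates were exposed to compound for 24 h. MGC-803 were grown in DMEM and KYSE70 in RPMI 1640, both with 10% FBS at 37 °C and 5% CO2. Lysates were made in RIPA with protease inhibitors and quantified by BCA. 30 μg protein was run on 8% SDS-PAGE and blotted to nitrocellulose. Primary antibodies were applied overnight at 4 °C, then HRP secondaries, with ECL and film detection. GAPDH was the loading control. Run three times.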

Cullin-4A (Homo sapiens) = Cullin-4A (Homo sapiens) (UniProt Q13619); test: Inhibition of cullin4A neddylation in UBC/DCN1 overactivated human MGC-803 cells at 0.3 to 10 uM incubated for 24 hrs by Western blot analysis; assay type: cell-based; conditions: dose 0.3-10 µM; method in brief: as §1
Chain of Cullin-4A (Homo sapiens) (Q13619 whole entry): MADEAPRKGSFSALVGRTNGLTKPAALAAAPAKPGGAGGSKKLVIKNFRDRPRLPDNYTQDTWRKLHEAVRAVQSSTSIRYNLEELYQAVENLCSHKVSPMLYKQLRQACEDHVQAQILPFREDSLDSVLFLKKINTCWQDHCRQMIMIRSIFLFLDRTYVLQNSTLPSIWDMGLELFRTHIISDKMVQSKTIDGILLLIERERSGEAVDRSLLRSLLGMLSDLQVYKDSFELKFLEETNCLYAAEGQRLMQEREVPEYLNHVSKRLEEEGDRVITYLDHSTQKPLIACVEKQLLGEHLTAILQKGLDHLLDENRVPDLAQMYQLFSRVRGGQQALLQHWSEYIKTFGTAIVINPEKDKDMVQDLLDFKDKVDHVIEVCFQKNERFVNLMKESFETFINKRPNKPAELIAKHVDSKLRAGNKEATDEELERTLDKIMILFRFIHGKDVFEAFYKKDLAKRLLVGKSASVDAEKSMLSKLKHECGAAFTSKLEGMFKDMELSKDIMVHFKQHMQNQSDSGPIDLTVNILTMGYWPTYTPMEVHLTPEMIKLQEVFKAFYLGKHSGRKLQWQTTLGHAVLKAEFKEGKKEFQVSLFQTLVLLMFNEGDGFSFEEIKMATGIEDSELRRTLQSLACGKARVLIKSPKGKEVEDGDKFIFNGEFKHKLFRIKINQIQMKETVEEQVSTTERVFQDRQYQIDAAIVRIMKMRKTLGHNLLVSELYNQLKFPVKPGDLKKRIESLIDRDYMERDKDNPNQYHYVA

MGC-803 [3] = test: Induction of ROS generation in human MGC-803 cells at 0.3 uM incubated for 24 hrs by DCFH-DA staining based flow cytometry analysis (reference value: 1.4%); assay type: functional
MGC-803 [4] = test: Induction of ROS generation in human MGC-803 cells at 1 uM incubated for 24 hrs by DCFH-DA staining based flow cytometry analysis (reference value: 1.4%); assay type: functional
Cullin-5 (Homo sapiens) = target: T1, Cullin-5 (Homo sapiens) (UniProt Q93034); test: Inhibition of cullin5 neddylation in UBC/DCN1 overactivated human MGC-803 cells at 0.3 to 10 uM incubated for 24 hrs by Western blot analysis; assay type: cell-based; conditions: dose 0.3-10 µM; method in brief: as §1
T1 sequence (whole entry): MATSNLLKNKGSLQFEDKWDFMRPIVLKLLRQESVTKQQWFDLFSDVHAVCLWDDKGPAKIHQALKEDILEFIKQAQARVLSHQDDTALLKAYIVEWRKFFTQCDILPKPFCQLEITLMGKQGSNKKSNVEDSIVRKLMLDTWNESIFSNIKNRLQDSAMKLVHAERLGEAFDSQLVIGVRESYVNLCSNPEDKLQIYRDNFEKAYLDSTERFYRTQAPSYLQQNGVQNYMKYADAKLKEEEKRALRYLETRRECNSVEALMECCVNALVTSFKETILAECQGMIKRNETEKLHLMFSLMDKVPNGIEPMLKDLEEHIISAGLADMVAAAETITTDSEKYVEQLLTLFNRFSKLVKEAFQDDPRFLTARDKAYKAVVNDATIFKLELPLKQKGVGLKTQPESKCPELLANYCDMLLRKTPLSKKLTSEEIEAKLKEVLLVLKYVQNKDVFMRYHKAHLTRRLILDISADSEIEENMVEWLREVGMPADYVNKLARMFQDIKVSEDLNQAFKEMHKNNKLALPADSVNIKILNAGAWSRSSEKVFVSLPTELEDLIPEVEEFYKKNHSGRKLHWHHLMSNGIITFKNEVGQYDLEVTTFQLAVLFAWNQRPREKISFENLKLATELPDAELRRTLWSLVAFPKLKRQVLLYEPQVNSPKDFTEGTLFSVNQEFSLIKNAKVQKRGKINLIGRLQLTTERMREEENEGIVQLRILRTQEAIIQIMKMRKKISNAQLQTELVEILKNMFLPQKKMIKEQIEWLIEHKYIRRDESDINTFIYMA

MGC-803 [5] = test: Induction of ROS generation in human MGC-803 cells at 3 uM incubated for 24 hrs by DCFH-DA staining based flow cytometry analysis (reference value: 1.4%); assay type: functional
Cullin-1 (Homo sapiens) = Cullin-1 (Homo sapiens) (UniProt Q13616); test: Inhibition of cullin1 neddylation in UBC/DCN1 overactivated human MGC-803 cells at 0.3 to 10 uM incubated for 24 hrs by Western blot analysis; assay type: cell-based; conditions: dose 0.3-10 µM; method in brief: as §1
Chain of Cullin-1 (Homo sapiens) (Q13616 whole entry): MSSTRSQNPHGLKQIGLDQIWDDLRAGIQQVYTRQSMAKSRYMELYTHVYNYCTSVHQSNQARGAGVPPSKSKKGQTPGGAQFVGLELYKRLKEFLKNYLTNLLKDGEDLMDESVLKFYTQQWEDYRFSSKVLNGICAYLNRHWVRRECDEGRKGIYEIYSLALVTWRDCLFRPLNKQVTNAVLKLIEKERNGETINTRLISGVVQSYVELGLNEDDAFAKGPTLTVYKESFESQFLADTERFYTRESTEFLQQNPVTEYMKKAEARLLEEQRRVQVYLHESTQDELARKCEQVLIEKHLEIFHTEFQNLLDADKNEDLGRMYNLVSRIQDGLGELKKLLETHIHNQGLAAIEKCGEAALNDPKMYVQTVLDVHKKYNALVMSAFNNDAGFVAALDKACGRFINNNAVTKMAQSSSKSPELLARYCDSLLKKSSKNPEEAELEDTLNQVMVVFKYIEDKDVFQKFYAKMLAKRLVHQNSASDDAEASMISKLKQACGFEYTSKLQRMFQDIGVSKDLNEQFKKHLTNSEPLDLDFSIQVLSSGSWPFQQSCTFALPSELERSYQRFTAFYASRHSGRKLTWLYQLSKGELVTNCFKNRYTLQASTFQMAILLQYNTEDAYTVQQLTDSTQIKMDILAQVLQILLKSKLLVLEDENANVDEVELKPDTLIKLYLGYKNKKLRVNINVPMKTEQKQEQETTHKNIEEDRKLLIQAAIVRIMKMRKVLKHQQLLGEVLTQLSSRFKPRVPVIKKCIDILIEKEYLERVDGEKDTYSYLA

MGC-803 [6] = test: Inhibition of cullin3 neddylation in UBC/DCN1 overactivated human MGC-803 cells at 0.3 to 10 uM incubated for 24 hrs by Western blot analysis; assay type: cell-based; conditions: dose 0.3-10 µM; method in brief: as §1
Cullin-4B (Homo sapiens) = Cullin-4B (Homo sapiens) (UniProt Q13620); test: Inhibition of cullin4B neddylation in UBC/DCN1 overactivated human MGC-803 cells at 0.3 to 10 uM incubated for 24 hrs by Western blot analysis; assay type: cell-based; conditions: dose 0.3-10 µM; method in brief: as §1
Chain of Cullin-4B (Homo sapiens) (Q13620 whole entry): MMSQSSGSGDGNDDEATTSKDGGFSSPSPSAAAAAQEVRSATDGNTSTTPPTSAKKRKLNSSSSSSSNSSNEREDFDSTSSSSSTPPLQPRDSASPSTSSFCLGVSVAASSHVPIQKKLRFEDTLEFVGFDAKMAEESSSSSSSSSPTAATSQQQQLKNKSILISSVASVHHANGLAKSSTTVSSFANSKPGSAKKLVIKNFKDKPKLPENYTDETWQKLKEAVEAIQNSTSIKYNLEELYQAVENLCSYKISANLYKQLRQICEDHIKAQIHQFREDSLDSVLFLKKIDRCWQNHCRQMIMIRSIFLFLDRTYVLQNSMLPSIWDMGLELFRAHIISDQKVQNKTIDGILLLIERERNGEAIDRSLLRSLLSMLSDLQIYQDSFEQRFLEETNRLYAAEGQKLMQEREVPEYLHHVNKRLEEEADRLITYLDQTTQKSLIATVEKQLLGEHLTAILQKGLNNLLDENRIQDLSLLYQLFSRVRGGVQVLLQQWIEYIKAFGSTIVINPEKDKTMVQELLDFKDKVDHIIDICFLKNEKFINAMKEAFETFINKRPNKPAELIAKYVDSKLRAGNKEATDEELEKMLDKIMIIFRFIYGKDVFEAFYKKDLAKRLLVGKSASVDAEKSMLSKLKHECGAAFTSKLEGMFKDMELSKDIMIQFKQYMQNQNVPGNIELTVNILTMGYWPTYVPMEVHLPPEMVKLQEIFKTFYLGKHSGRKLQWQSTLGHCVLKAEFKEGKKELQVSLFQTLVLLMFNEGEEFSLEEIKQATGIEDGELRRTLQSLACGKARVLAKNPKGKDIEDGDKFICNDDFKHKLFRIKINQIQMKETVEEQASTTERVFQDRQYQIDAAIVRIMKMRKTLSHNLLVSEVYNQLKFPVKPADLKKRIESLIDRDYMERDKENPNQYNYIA

Chain of DCN1-like protein 1/NEDD8-conjugating enzyme Ubc12 (Q96GG9 whole entry, the tested form may be a part): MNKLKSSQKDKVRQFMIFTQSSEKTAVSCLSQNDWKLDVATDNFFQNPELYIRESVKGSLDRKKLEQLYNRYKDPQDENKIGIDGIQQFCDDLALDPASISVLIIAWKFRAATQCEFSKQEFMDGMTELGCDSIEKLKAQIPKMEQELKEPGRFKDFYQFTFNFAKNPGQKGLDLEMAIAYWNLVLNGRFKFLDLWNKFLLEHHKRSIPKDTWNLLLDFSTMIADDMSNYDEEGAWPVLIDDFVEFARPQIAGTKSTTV
Chain of DCN1-like protein 1/NEDD8-conjugating enzyme Ubc12 (P61081 whole entry, further chain, the tested form may be a part): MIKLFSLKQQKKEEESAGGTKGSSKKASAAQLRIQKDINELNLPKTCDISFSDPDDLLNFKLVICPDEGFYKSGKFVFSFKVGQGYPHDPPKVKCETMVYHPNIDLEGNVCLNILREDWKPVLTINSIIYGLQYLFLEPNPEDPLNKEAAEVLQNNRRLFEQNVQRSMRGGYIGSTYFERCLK

Row | Compound | IC50 [1] | also measured
1 | Cc1cc(Sc2nnnn2CCN(C)C)n2nc(SCc3ccc(Cl)c(F)c3)nc2n1 | 17 nM | 
2 | Cc1cc(Sc2nnnn2CCN(C)C)n2nc(SCc3cc(=O)oc4c3ccc3ccccc34)nc2n1 | 309 nM | 
3 | Cc1cc(Sc2nnnn2CCN(C)C)n2ncnc2n1 | 51 nM | 
4 | Cc1cc(Sc2nnnn2CCN(C)C)n2nc(SCc3ccccc3C(F)(F)F)nc2n1 | 654 nM | 
5 | CCc1cc(Sc2nnnn2CCN(C)C)n2ncnc2n1 | 706 nM | 
6 | COc1ccc(CSc2nc3nc(C)cc(Sc4nnnn4CCN(C)C)n3n2)cc1 | 28 nM | 
7 | CN(C)CCn1nnnc1Sc1c2c(nc3ncnn13)CCC2 | 61 nM | 
8 | C#CCSc1nc2nc(-c3ccccc3)cc(Sc3nnnn3CCN(C)C)n2n1 | 79 nM | 
9 | Oc1ccc(-n2nnnc2Sc2cc(-c3ccccc3)nc3ncnn23)cc1 | 3880 nM | 
10 | c1ccc(-c2cc(Sc3nnnn3-c3ccccc3)n3ncnc3n2)cc1 | 15800 nM | 
11 | C=CCSc1nc2nc(C)cc(Sc3nnnn3CCN(C)C)n2n1 | 137 nM | 
12 | Cc1cc(Sc2nnnn2CCN(C)C)n2nc(SCc3ccc(Br)cc3)nc2n1 | 15 nM | 
13 | CC(C)c1cc(Sc2nnnn2CCN(C)C)n2ncnc2n1 | 1360 nM | 
14 | Cc1nc2nc(SCc3ccc(Cl)cc3)nn2c(Sc2nnnn2CCN(C)C)c1C | 3360 nM | 
15 | Cc1cc(Sc2nnnn2CCN(C)C)n2nc(SCCc3ccccc3)nc2n1 | 438 nM | 
16 | Cc1cc(Sc2nnnn2CCN(C)C)n2nc(SCc3c(Cl)cccc3Cl)nc2n1 | 192 nM | 
17 | CCCCCc1c(C)nc2nc(SCc3ccc(Cl)cc3)nn2c1Sc1nnnn1CCN(C)C.Cl | > 50000 nM | inhibition (MGC-803 [2]): inactive; inhibition (Cullin-4A (Homo sapiens)): inactive; Activity (MGC-803 [3]): 2.5%; Activity (MGC-803 [4]): 2.6%; inhibition (Cullin-5 (Homo sapiens)): inactive; Activity (MGC-803 [5]): 0.7%; inhibition (Cullin-1 (Homo sapiens)): inactive; inhibition (MGC-803 [6]): inactive; inhibition (Cullin-4B (Homo sapiens)): inactive
18 | Cc1cc(Sc2nnnn2CCN(C)C)n2nc(SCCCc3ccccc3)nc2n1 | 532 nM | 
19 | Cc1cc(Sc2nnnn2CCN(C)C)n2nc(SCC3CCCCC3)nc2n1 | 58 nM | 
20 | Cc1cc(Sc2nnnn2CCN(C)C)n2nc(SCc3cccc(C(F)(F)F)c3)nc2n1 | 1080 nM | 
21 | Cc1cc(Sc2nnnn2CCN(C)C)n2nc(SCC3CC3)nc2n1 | 59 nM | 
22 | Cc1cc(Sc2nnnn2CCN(C)C)n2nc(SCc3cccc4ccccc34)nc2n1 | 209 nM | 
23 | Cc1cc(Sc2nnnn2CCN(C)C)n2nc(SCc3ccccc3)nc2n1 | 22 nM | 
